Laboratory results: ChEMBL document CHEMBL1828613, “Optimization of cellular activity of G9a inhibitors 7-aminoalkoxy-quinazolines” (J Med Chem, 2011)

Tests used:
[1] = target: T1, Histone-lysine N-methyltransferase EHMT2 (Homo sapiens, UniProt Q96KQ7); assay: Inhibition of G9a in human MDA-MB-231 cells assessed as reduction of H3K9me2 after 48 hrs by In-Cell Western assay; format: cell-based
T1 sequence (Q96KQ7 whole entry): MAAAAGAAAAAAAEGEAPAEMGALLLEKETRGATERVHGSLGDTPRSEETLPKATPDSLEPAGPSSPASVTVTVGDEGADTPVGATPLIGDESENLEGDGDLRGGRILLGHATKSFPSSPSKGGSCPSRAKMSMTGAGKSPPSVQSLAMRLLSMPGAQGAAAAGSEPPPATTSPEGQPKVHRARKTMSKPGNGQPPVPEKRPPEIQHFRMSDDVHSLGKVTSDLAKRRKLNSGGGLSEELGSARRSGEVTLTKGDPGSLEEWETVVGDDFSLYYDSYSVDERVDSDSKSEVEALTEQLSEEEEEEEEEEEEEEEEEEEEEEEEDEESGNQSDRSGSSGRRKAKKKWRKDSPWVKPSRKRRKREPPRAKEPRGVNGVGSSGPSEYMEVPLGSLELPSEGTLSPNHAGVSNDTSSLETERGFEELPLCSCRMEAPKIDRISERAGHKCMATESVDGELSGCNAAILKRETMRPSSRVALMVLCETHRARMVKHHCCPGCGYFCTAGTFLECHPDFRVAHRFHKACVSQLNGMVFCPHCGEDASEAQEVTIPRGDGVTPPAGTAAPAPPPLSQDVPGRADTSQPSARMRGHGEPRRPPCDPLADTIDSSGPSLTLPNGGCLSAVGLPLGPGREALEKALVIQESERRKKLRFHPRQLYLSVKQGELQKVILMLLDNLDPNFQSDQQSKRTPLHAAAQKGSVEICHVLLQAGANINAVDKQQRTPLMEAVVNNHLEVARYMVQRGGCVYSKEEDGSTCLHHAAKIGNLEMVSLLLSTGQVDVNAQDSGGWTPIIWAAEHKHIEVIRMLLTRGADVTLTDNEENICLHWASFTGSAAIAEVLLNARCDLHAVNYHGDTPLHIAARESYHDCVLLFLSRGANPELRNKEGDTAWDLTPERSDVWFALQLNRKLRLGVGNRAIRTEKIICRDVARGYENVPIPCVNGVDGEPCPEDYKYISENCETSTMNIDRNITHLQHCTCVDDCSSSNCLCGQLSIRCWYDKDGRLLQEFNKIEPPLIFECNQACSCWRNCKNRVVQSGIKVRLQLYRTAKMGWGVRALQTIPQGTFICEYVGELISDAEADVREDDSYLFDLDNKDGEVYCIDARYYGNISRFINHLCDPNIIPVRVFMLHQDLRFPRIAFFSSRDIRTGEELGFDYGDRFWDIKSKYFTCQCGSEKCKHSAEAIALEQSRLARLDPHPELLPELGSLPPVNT
Procedure, shortened: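 In-Cell Western: MDA-MB-231 cells grown in RPMI/10% FBS were seeded at 5–10 thousand per well and treated 48 h across a concentration series. Cells were fixed in 2% formaldehyde, blocked in 1% BSA, and stained with H3K9me2 antibody (1/800, 2 h), then IR800 secondary plus DRAQ5. Three wells were stained and one kept as background. The 800 nm signal was normalized to background and DRAQ5 and expressed as % control. IC50 from a sigmoidal variable-slope fit, averaging at least duplicate runs.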

[2] = Ratio of EC50 for human MDA-MB-231 cells to IC50 for G9a in human MDA-MB-231 cells
Procedure, shortened: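 ICW used DRAQ5-normalized H3K9me2 immunofluorescence. MTT was read at 570 nm corrected at 650 nm. Each value was a sigmoidal variable-slope fit averaged over at least duplicate runs.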

MDA-MB-231 = assay: Cytotoxicity against human MDA-MB-231 cells assessed as cell viability after 48 hrs by MTT assay; format: functional, cell-based; settings: MDA-MB-231, 48 h
[3] = target: T1, Histone-lysine N-methyltransferase EHMT2; assay: Inhibition of G9a assessed as hydrolysis of S-adenosyl-L-homocysteine after 2 mins by SAHH-coupled fluorescence assay
CWR22R = assay: Cytotoxicity against human 22Rv1 cells assessed as cell viability after 48 hrs by MTT assay; format: functional, cell-based; settings: 22Rv1, 48 h
Procedure, shortened: (§1)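 MTT viability read after 48 h inhibitor exposure. Culture media were alphaMEM + 10% FBS for 22RV1, DMEM + 10% FBS for IMR90 and MCF7, and RPMI + 10% FBS for PC3. Medium was replaced with phenol-red-free DMEM 10% FBS containing 1 mg/ml MTT for 1–2 h. Formazan was dissolved in acidified isopropanol/1% Triton and read at 570 nm minus 650 nm. EC50 came from a sigmoidal variable-slope fit, averaging at least duplicate runs.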

IMR-90 = assay: Cytotoxicity against human IMR90 cells assessed as cell viability after 48 hrs by MTT assay; format: cell-based; settings: IMR-90, 48 h; procedure, shortened: as §1
PC-3 = assay: Cytotoxicity against human PC3 cells assessed as cell viability after 48 hrs by MTT assay; format: functional, cell-based; settings: PC-3, 48 h; procedure, shortened: as §1
[4] = Cytotoxicity against human […] assessed as cell viability after 48 hrs by MTT assay; format: functional, cell-based; procedure, shortened: as §1
[5] = target: T1, Histone-lysine N-methyltransferase EHMT2; assay: Inhibition of G9a in p53-deficient human HCT116 cells assessed as reduction of H3K9me2 after 48 hrs by In-Cell Western assay; format: cell-based, HCT-116
[6] = target: T1, Histone-lysine N-methyltransferase EHMT2; assay: Inhibition of G9a in human 22Rv1 cells assessed as reduction of H3K9me2 after 48 hrs by In-Cell Western assay; format: cell-based, CWR22R
[7] = target: T1, Histone-lysine N-methyltransferase EHMT2; assay: Inhibition of G9a in human MCF7 cells assessed as reduction of H3K9me2 after 48 hrs by In-Cell Western assay; format: cell-based
[8] = target: T1, Histone-lysine N-methyltransferase EHMT2; assay: Inhibition of G9a in human HCT116 cells assessed as reduction of H3K9me2 after 48 hrs by In-Cell Western assay; format: cell-based, HCT-116
[9] = target: T1, Histone-lysine N-methyltransferase EHMT2; assay: Inhibition of G9a in human IMR90 cells assessed as reduction of H3K9me2 after 48 hrs by In-Cell Western assay; format: cell-based, IMR-90
[10] = target: T1, Histone-lysine N-methyltransferase EHMT2; assay: Inhibition of G9a in human PC3 cells assessed as reduction of H3K9me2 after 48 hrs by In-Cell Western assay; format: cell-based, PC-3

Structure (SMILES) | IC50 [1] [nM] | Ratio [2] | EC50 (MDA-MB-231) [nM] | IC50 [3] [nM] | further results
COc1cc2c(NC3CCN(C(C)C)CC3)nc(N3CCCN(CC4CCCCC4)CC3)nc2cc1OCCCN1CCCC1 | 93 | 8 | 760 | – | –
COc1cc2c(NC3CCN(C)CC3)nc(N3CCCN(C)CC3)nc2cc1OCCCN1CCCC1 | – | – | 15000 | – | –
COc1cc2c(NC3CCN(C4CCCCC4)CC3)nc(N3CCCN(C)CC3)nc2cc1OCCCN1CCCCC1 | 56 | – | 2900 | 11 | –
COc1cc2c(NC3CCN(C(C)C)CC3)nc(N3CCCN(C)CC3)nc2cc1OCCCN1CCCC1 | 520 | 3 | 1400 | 10 | –
COc1cc2c(NC3CCN(C(C)C)CC3)nc(N3CCCCC3)nc2cc1OCCCN1CCCC1 | 150 | 47 | 7000 | 16 | –
COc1cc2c(NC3CCN(C(C)C)CC3)nc(N3CCCN(C4CCCCC4)CC3)nc2cc1OCCCN1CCCC1 | 100 | 7 | 730 | 22 | –
COc1cc2c(NC3CCN(C(C)C)CC3)nc(C3CCCCC3)nc2cc1OCCCN1CCCC1 | – | – | – | – | EC50 (CWR22R): 4500 nM; EC50 (IMR-90): 2300 nM; EC50 (PC-3): 14000 nM; EC50 [4]: 7600 nM
CCN1CCCN(c2nc(NC3CCN(C(C)C)CC3)c3cc(OC)c(OCCCN4CCCC4)cc3n2)CC1 | 470 | 4 | 1700 | – | –
COc1cc2c(NC3CCN(CC4CCCCC4)CC3)nc(N3CCCN(C(C)C)CC3)nc2cc1OCCCN1CCCCC1 | 25 | – | 2800 | 4 | IC50 [5]: 72 nM; IC50 [6]: 24 nM; IC50 [7]: 18 nM; IC50 [8]: 51 nM; IC50 [9]: 46 nM; IC50 [10]: 26 nM
COc1cc2c(NC3CCN(C(C)C)CC3)nc(C3CCCCC3)nc2cc1OCCCN1CCCCC1 | 260 | – | 7600 | 110 | –
COc1cc2c(NC3CCN(C(C)C)CC3)nc(N3CCCN(C(C)C)CC3)nc2cc1OCCCN1CCCCC1 | 54 | – | 4100 | 8 | –
COc1cc2c(NC3CCN(C(C)C)CC3)nc(C3CCCCC3)nc2cc1OCCOCCN(C)C | 180 | – | 13000 | 21 | –
COc1cc2c(NC3CCN(C)CC3)nc(N3CCCN(C)CC3)nc2cc1OCCCN1CCCCC1 | – | – | 12000 | – | –
COc1cc2c(NC3CCN(C(C)C)CC3)nc(N3CCCN(Cc4ccccc4)CC3)nc2cc1OCCCN1CCCC1 | 58 | 10 | 600 | 9 | –
COc1cc2c(NC3CCN(C(C)C)CC3)nc(N3CCCN(C(C)C)CC3)nc2cc1OCCCN1CCCC1 | 340 | 13 | 4500 | 2 | –
COc1cc2c(NC3CCN(C(C)C)CC3)nc(N3CCCCCC3)nc2cc1OCCCN1CCCCC1 | 240 | – | 6600 | 31 | –
COc1cc2c(NC3CCN(C(C)C)CC3)nc(N3CCCN(c4ccccc4)CC3)nc2cc1OCCCN1CCCC1 | 220 | 10 | 2100 | 10 | –
COc1cc2c(NC3CCN(C)CC3)nc(N3CCCN(C)CC3)nc2cc1OCCOCCN(C)C | 11000 | – | > 40000 | – | –
COc1cc2c(NC3CCN(C(C)C)CC3)nc(N3CCCCCC3)nc2cc1OCCCN1CCCC1 | 100 | 57 | 5700 | 20 | –
COc1cc2c(NC3CCN(C)CC3)nc(N3CCCN(C)CC3)nc2cc1OCCCN(C)C | – | – | 34000 | – | –
